Results: ChEMBL document CHEMBL5335782, “Discovery of new imidazotetrazinones with potential to overcome tumor resistance” (Eur J Med Chem, 2023)
One block for each compound: values may come before it. Activity calls are given as the source filed them. The calls are words filed in the database; no cut-off is given here.

How the values were obtained:
HCT-116 [1] = experiment: Antiproliferative activity against MMR-deficient human HCT-116 cells assessed as inhibition of cell growth measured after […] by MTT assay; type: functional
Method in brief: (§1)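 Cells seeded at 6.5×10^2/well, left overnight, then exposed to vehicle or agent (n = 4-8; final 0.5–1000 μM; DMSO stocks of 50 or 10 mM diluted in medium). MTT read at time of addition and after 6 days at 37 °C, 5% CO₂. MTT 0.4 mg/mL for 4 h, formazan taken up in DMSO, A550. GI50 from non-linear regression; mean ± SD of >3 experiments.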

[2] = Antiproliferative activity against human U373V cells assessed as inhibition of cell growth measured […] by MTT assay; type: functional; method in brief: as §1
[3] = Antiproliferative activity against MGMT-expressing human U373M cells assessed as inhibition of cell growth measured after […] by MTT assay; type: functional; method in brief: as §1
U373M [4] = experiment: Induction of cell cycle arrest in MGMT-expressing human U373M cells assessed as accumulation of cells at S phase at 100 uM measured after 120 hrs by propidium iodide staining based flow cytometry; type: functional
[5] = Intrinsic clearance in rat liver microsomes in presence of NADPH; type: ADME, Microsome; conditions: read-out: CLH
[6] = Half life of the compound in phosphate buffered saline at pH 6.8 by LC-MS analysis; type: physicochemical
Method in brief: (§2)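 Half-life in phosphate buffers at pH 5, 6.8 or 7.4 followed by LC-MS; mean of two independent experiments.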

[7] = Permeability of the compound measured after 6 hrs by PAMPA assay; type: ADME; conditions: read-out: permeability
Method in brief: (§3)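 PAMPA passive-diffusion assay run as contract research under the provider's protocols, with control compounds. After 6 h incubation, permeability (Pe) and percentage recovery determined.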

[8] = Half life in rat plasma; type: ADME, cell-free
U373V [9] = experiment: Induction of cell cycle arrest in human U373V cells assessed as accumulation of cells at S phase at 100 uM measured after 120 hrs by propidium iodide staining based flow cytometry; type: functional
U373V [10] = experiment: Induction of cell cycle arrest in human U373V cells assessed as accumulation of cells at G2/M phase at 100 uM measured after 120 hrs by propidium iodide staining based flow cytometry; type: functional
[11] = Intrinsic clearance in human liver microsomes in presence of NADPH; type: ADME, Microsome; conditions: read-out: CLH
[12] = Half life in human liver microsomes in absence of NADPH; type: ADME, Microsome
[13] = Drug metabolism in phosphate buffered saline assessed as half life of 5-(3-(prop-2-yn-1-yl)triaz-2-en-1-yl)-1H-imidazole-4-carboxamide at pH 7.4 by 1HNMR spectroscopy; type: ADME; conditions: buffer
[14] = Intrinsic clearance in human liver microsomes in absence of NADPH; type: ADME, Microsome; conditions: read-out: CLH
U373V [15] = experiment: Induction of cell cycle arrest in human U373V cells assessed as accumulation of cells at sub-G1 phase at 100 uM measured after 120 hrs by propidium iodide staining based flow cytometry; type: functional
[16] = Half life of the compound in phosphate buffered saline at pH 7.4 by 1H NMR spectroscopic analysis; type: physicochemical
Method in brief: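 Half-life followed by ¹H NMR spectroscopy in phosphate buffers at pH 7.4 or 5.5.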

[17] = Permeability of the compound assessed as drug recovery measured after 6 hrs by PAMPA assay; type: ADME; conditions: read-out: Drug recovery; method in brief: as §3
[18] = Half life in rat liver microsomes in presence of NADPH; type: ADME, Microsome
[19] = Half life in human plasma; type: ADME, cell-free
[20] = Half life of the compound in phosphate buffered saline at pH 7.4 by LC-MS analysis; type: physicochemical; method in brief: as §2
[21] = Intrinsic clearance in rat liver microsomes in absence of NADPH; type: ADME, Microsome; conditions: read-out: CLH
[22] = Half life in rat liver microsomes in absence of NADPH; type: ADME, Microsome
HCT-116 [23] = experiment: Induction of cell cycle arrest in MMR-deficient human HCT-116 cells assessed as loss of cell cycle integrity at 100 uM measured after 120 hrs by propidium iodide staining based flow cytometry; type: functional
[24] = Half life in human liver microsomes in presence of NADPH; type: ADME, Microsome
HCT-116 [25] = experiment: Induction of cell cycle arrest in MMR-deficient human HCT-116 cells assessed as accumulation of cells at sub-G1 phase at 100 uM measured after 120 hrs by propidium iodide staining based flow cytometry (Rvb ~5%); type: functional
[26] = Induction of cell cycle arrest in MGMT-expressing human U373M cells assessed as accumulation of cells at G2/M phase at 100 uM measured after 120 hrs by propidium iodide staining based flow cytometry (Rvb ~ 15%); type: functional
[27] = Ratio of permeability across dog MDCK cells transfected with MDR1 to permeability across wild type dog MDCK cells; type: ADME, cell-based, Canis lupus familiaris
U373M [28] = experiment: Induction of cell cycle arrest in MGMT-expressing human U373M cells assessed as accumulation of cells at sub-G1 phase at 100 uM measured after 120 hrs by propidium iodide staining based flow cytometry; type: functional
[29] = Drug metabolism in phosphate buffered saline assessed as Tmax of 5-(3-(prop-2-yn-1-yl)triaz-2-en-1-yl)-1H-imidazole-4-carboxamide at pH 7.4 by 1HNMR spectroscopy; type: ADME; conditions: buffer
[30] = Half life of the compound in phosphate buffered saline at pH 5 by LC-MS analysis; type: physicochemical; method in brief: as §2

SMILES: C#CCn1nnc2c(C(N)=O)ncn2c1=O
Activity (U373M [4]): Active | microsomal CLint [5]: 35.5 µL/min/mg | half-life [6]: 232 min | Papp at 6 h [7]: 1.38 ×10⁻⁶ cm/s | half-life [8]: 25.9 min | Activity (U373V [9]): Active | Activity (U373V [10]): Active | microsomal CLint [11]: 18.1 µL/min/mg | half-life [12]: 55.1 min | t1/2 [13]: 270 min | microsomal CLint [14]: 25.2 µL/min/mg | Activity (U373V [15]): Active | half-life [16]: 49 min | recovery at 6 h [17]: 6.9% | half-life [18]: 39.3 min | GI50 (HCT-116 [1]): 28.1 µM | half-life [19]: 14.5 min | half-life [20]: 115 min | microsomal CLint [21]: 29.2 µL/min/mg | half-life [22]: 48.7 min | Activity (HCT-116 [23]): Active | half-life [24]: 77.8 min | Activity (HCT-116 [25]): 96% | Activity [26]: 33% | GI50 [2]: 30 µM | Ratio [27]: 0.93 | Activity (U373M [28]): Active | Tmax [29]: 120 min | half-life [30]: > 480 min | GI50 [3]: 26.6 µM

SMILES: Nc1nc[nH]c1-c1nccs1
GI50 (HCT-116 [1]): 97 µM | GI50 [2]: > 100 µM | GI50 [3]: 89.3 µM

SMILES: C#CCn1nnc2c(-c3nc(C4CC4)cs3)ncn2c1=O
GI50 (HCT-116 [1]): 27.7 µM | GI50 [2]: 27.1 µM | GI50 [3]: 25.8 µM

SMILES: C#CCn1nnc2c(-c3nc(C(F)(F)C(F)(F)F)cs3)ncn2c1=O
GI50 (HCT-116 [1]): 27.7 µM | GI50 [2]: 27.1 µM | GI50 [3]: 25.8 µM

Further lines, with some results ahead:

GI50 (HCT-116 [1]): 5.97 µM
SMILES: C#CCN/N=N/c1[nH]cnc1-c1nccs1
GI50 [2]: 7.51 µM | GI50 [3]: 5.81 µM

GI50 (HCT-116 [1]): 27.6 µM
SMILES: C#CCn1nnc2c(-c3nc(-c4ccc(F)cc4)cs3)ncn2c1=O
GI50 [2]: 27.9 µM | GI50 [3]: 19.7 µM
